Series [1] deals with Mast/stem cell growth factor receptor Kit (Homo sapiens, UniProt P10721). Put plainly: Inhibition of human c-Kit using poly[Glu:Tyr] (4:1) as substrate measured after 2 hrs in presence of [33gammaP]ATP by […] ion exchange chromatographic method. The method in brief:
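Radiometric kinase assay: enzyme incubated with [γ-33P]-ATP and peptide substrate; IC50 curves fitted per compound. Selectivity expressed as c-Kit IC50 over CSF1R IC50.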

The subject of series [2] is RAW264.7. Put plainly: Growth inhibition of mouse RAW264.7 cells at 1 uM after 72 hrs by CellTiter-Glo luminescent assay relative to control. In kind it is functional. The note with it: for inhibition of growth at 1 µM: RAW264.7, 72 h, read-out: GI.
Series [3] is described as follows: Stability in human liver microsomes assessed as compound remaining at 1 uM after 30 mins in presence of NADPH by LC/MS/MS analysis. The note with it: read-out: Stability. The format is ADME, microsome. The method in brief: (§1)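 Metabolic stability in human or mouse liver microsomes supplemented with NADPH; reported as percent of parent remaining relative to time-zero control.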
A general note: Liver microsomes are vesicles of endoplasmic reticulum, rich in cytochrome P450 enzymes.

Series [4] can be described thus: Stability in mouse liver microsomes assessed as compound remaining at 1 uM after 30 mins in presence of NADPH by LC/MS/MS analysis. The note with it: read-out: Stability. The format is ADME, microsome. The method in brief:
as §1

Series [5] in a line: Growth inhibition of mouse BMMC at 1 uM after 72 hrs by CellTiter-Glo luminescent assay relative to control. In kind it is functional. Particulars: read-out: GI. The method in brief:
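Cell viability in primary mouse bone marrow-derived macrophages, which depend on CSF1 for survival; inhibition measured at 1 single concentration.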
On the technique in general: In ATP-based viability assays light output follows the ATP content of the culture.

The nature of series [6]: Apparent permeability from apical to basolateral side in human Caco2 cells at 10 uM incubated for 60 mins by LC-MS/MS analysis. The format is ADME, cell-based, Caco-2. Particulars: Caco-2. The procedure, abridged:
(§2)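 Caco2 monolayer permeability measured in apical-to-basolateral and basolateral-to-apical directions; mean Papp with SD reported, efflux ratio calculated from the two directions.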

Series [7] in a line: Apparent permeability from basolateral to apical side in human Caco2 cells at 10 uM incubated for 60 mins by LC-MS/MS analysis. In kind it is ADME, cell-based, Caco-2. Particulars: Caco-2. The method in brief:
as §2

Series [8] addresses Macrophage colony-stimulating factor 1 receptor (Homo sapiens, UniProt P07333). Put plainly: Inhibition of human CSF1R using poly[Glu:Tyr] (4:1) as substrate incubated for 2 hrs in presence of [33gammaP]ATP by P81 ion exchange chromatographic method.

Active and inactive are the calls of the source. The rule behind the calls is not given here. A value given as a limit tells only on which side of the number the result lay.

Sequence of Mast/stem cell growth factor receptor Kit (P10721 whole entry): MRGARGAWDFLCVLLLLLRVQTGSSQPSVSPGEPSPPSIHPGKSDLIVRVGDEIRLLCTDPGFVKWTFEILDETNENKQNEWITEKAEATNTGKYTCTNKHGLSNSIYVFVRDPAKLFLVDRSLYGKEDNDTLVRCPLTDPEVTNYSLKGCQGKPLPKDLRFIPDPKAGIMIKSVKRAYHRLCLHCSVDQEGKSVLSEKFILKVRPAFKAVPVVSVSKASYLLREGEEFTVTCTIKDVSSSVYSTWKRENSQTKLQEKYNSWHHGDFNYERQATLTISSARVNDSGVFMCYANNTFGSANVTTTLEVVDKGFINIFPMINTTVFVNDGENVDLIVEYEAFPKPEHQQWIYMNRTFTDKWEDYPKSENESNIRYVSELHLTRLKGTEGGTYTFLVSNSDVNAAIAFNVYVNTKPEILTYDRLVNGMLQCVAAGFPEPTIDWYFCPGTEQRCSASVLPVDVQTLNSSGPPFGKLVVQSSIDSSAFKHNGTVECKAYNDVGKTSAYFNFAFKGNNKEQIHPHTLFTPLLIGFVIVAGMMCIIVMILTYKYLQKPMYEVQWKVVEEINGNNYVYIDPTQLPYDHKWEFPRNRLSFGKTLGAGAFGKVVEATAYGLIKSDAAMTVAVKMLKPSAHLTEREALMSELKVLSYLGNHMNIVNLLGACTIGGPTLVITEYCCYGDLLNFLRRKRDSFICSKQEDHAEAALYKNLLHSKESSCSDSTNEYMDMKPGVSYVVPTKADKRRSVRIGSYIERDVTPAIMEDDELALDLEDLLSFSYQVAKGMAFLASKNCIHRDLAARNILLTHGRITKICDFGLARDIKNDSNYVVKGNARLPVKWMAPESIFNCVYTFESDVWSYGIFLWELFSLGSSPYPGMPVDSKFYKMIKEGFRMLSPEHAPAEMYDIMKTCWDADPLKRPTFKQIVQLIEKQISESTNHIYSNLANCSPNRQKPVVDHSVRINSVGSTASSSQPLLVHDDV
Sequence of Macrophage colony-stimulating factor 1 receptor (P07333 whole entry): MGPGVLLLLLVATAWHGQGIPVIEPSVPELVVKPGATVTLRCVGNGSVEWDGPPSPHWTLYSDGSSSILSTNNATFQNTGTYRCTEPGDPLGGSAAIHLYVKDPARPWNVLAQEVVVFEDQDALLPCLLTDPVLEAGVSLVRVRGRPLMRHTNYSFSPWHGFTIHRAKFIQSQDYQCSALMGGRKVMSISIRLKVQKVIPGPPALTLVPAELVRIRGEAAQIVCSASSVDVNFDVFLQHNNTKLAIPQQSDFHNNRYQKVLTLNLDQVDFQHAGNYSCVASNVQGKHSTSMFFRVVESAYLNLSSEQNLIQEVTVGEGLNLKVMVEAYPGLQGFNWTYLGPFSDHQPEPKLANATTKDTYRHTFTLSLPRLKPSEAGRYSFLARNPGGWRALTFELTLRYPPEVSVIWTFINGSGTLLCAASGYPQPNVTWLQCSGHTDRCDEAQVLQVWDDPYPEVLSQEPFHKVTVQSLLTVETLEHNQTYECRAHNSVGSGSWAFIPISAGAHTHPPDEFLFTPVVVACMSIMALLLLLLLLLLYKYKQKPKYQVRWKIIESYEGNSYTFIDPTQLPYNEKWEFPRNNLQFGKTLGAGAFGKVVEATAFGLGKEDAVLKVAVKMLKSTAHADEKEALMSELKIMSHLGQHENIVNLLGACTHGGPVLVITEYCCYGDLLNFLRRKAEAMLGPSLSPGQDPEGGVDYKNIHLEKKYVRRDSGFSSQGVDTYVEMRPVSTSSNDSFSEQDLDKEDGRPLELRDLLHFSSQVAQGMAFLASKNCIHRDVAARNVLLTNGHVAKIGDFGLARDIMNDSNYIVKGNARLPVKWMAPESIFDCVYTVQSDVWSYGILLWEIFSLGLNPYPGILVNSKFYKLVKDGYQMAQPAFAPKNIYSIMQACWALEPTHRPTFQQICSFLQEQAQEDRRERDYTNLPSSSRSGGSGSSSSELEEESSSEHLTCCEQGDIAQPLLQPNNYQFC

Turning to `Cc1ccc(NC(=O)c2cccc(C(F)(F)F)c2)cc1NC(=O)c1cccc(-c2cnn(C)c2)c1`, the concentration for half-maximal inhibition (IC50) in series [1] stood at 130 nM. Further, in series [2], the “growth inhibition (GI)” value was “inactive”. In addition, the remaining at 0.5 h, 1 µM in series [3] was found to be 68%; in series [4], 74%.
In the case of `Cc1ccc(NC(=O)c2ccc(CN3CCN(C)CC3)c(C(F)(F)F)c2)cc1NC(=O)c1cccc(-c2cccs2)c1`, the IC50 in series [1] came to 1680 nM.
As for `Cc1ccc(NC(=O)c2ccc(CN3CCN(C)CC3)c(C(F)(F)F)c2)cc1NC(=O)c1cccc(-c2nn[nH]n2)c1`, in series [5], the inhibition of growth at 1 µM stood at 2.4%. In addition, the IC50 in series [1] was determined as 7500 nM. In addition, in series [2], the “growth inhibition (GI)” value was “inactive”.
In the case of `Cc1ccc(NC(=O)c2ccc(CN3CCN(C)CC3)c(C(F)(F)F)c2)cc1NC(=O)c1cccc(-c2ccccn2)c1`, in series [5], the inhibition of growth at 1 µM turned out to be 31%. In addition, the IC50 in series [1] worked out at 15000 nM. In series [2], the “growth inhibition (GI)” value is “inactive”.
In the case of `Cc1ccc(C(=O)Nc2ccc(CN3CCN(C)CC3)c(C(F)(F)F)c2)cc1NCc1cccc(-c2cccs2)c1`, the IC50 in series [1] is over 10000 nM.
Turning to `Cc1ccc(C(=O)Nc2ccc(CN3CCN(C)CC3)c(C(F)(F)F)c2)cc1NC(=O)c1cccc(-c2cncnc2)c1`, the inhibition of growth at 1 µM worked out at 64% in series [5] and 9% in series [2]. For the same compound, the IC50 in series [1] is 310 nM.
Consider `CN1CCN(Cc2ccc(NC(=O)c3ccc(Cl)c(NC(=O)c4cccc(-c5cccs5)c4)c3)cc2C(F)(F)F)CC1`, for which the values for the inhibition of growth at 1 µM in series [5] and in series [2] were -7% and 8%, respectively. Further, in series [1], the IC50 amounted to 190 nM.
As for `Cc1ccc(NC(=O)c2cccc(C(F)(F)F)c2)cc1NC(=O)c1cnc(N)nc1`, the inhibition of growth at 1 µM in series [5] came out at 86%. For the same compound, the IC50 in series [1] was found to be 820 nM. Also, in series [2], the “growth inhibition (GI)” value was “inactive”. Also, the figures for the remaining at 0.5 h, 1 µM in series [3] and in series [4] were 91% and 65%, respectively. Further, in series [6], the Papp A→B at 1 h, 10 µM stood at 0.1 ×10⁻⁶ cm/s. In series [7], the Papp B→A at 1 h, 10 µM came to 5.3 ×10⁻⁶ cm/s.
`Cc1ccc(NC(=O)c2ccc(CN3CCN(C)CC3)c(C(F)(F)F)c2)cc1NC(=O)c1cccc(-c2cccnc2)c1`: the inhibition of growth at 1 µM in series [5] turned out to be 84%. Also, the IC50 in series [1] was found to be 900 nM. In series [2], the “growth inhibition (GI)” value was “inactive”.
On to `Cc1ccc(C(=O)Nc2ccc(CN3CCN(C)CC3)c(C(F)(F)F)c2)cc1NC(=O)c1cccc(-c2cccs2)c1`, for which the inhibition of growth at 1 µM stood at 22% in series [5] and 7% in series [2]. Also, the IC50 in series [1] is 440 nM.
For `Cc1ccc(C(=O)Nc2ccc(CN3CCN(C)CC3)c(C(F)(F)F)c2)cc1NC(=O)c1cccc(-c2cccnc2)c1`, in that order: 61%, 6% and 210 nM.
As to `Cc1ccc(C(=O)Nc2ccc(CN3CCN(C)CC3)cc2)cc1NC(=O)c1cccc(-c2cccs2)c1`, the inhibition of growth at 1 µM in series [5] is 11%; in series [2], 8%. For the same compound, the IC50 in series [8] and in series [1] was over 10000 nM each time.

What is called IC50 is the concentration that inhibits the measured activity by half. As a reminder, the Papp A→B is the apparent permeability from the apical to the basolateral side of a cell layer. Broadly, the Papp B→A is how fast a substance crosses the layer from the basolateral side.

(Values after ChEMBL document CHEMBL4017453, “Design, synthesis and optimization of bis-amide derivatives as CSF1R inhibitors” (Bioorg Med Chem Lett, 2017).)
